For one compound, BWD, T/C and TDS results are on record in ChEMBL document CHEMBL1124794, “Synthesis, chemistry, and antineoplastic activity of alpha-halopyridinium salts: potential pyridone prodrugs of acylated vinylogous carbinolamine tumor inhibitors” (J Med Chem, 1990).

Format in all cases: functional, Mus musculus
In experiment [1] the test system is P388. In words: In vivo activity against P388 Lymphocytic Leukemia in CD2F1 mice at the dose of 12.5 mg/kg, activity expressed as body weight difference. The gist of the method:
(§1)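 CD2F1 mice were inoculated with ascitic fluid holding ca. 10^6 P388 cells. Drug was given daily from 24 h after inoculation, from solutions or suspensions made fresh each day, some as a saline suspension. TDS is survivors/initial animals on day 5. BWD is body weight on day 5 minus day 1. %T/C compares median survival of treated and control mice.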

In experiment [2] the test system is P388. In words: In vivo activity against P388 Lymphocytic Leukemia in CD2F1 mice at the dose of 25 mg/kg, activity expressed as body weight difference. The gist of the method: as §1
The subject of experiment [3] is P388. Kind of experiment: In vivo activity against P388 Lymphocytic Leukemia in CD2F1 mice at the dose of 6.2 mg/kg, activity expressed as body weight difference. Put shortly:
as §1

Experiment [4] has as its system P388. Kind of experiment: In vivo activity against P388 Lymphocytic Leukemia in CD2F1 mice at the dose of 6.2 mg/kg, activity expressed as % T/C. The gist of the method:
as §1

Experiment [5] has as its system P388. Kind of experiment: In vivo activity against P388 Lymphocytic Leukemia in CD2F1 mice at the dose of 12.5 mg/kg, activity expressed as TDS; 4/4. The gist of the method: as §1
For experiment [6], the system named is P388. In words: In vivo activity against P388 Lymphocytic Leukemia in CD2F1 mice at the dose of 25 mg/kg, activity expressed as TDS; 4/4. Put shortly:
as §1

In experiment [7] the test system is P388. Kind of experiment: In vivo activity against P388 Lymphocytic Leukemia in CD2F1 mice at the dose of 50 mg/kg, activity expressed as TDS; 0/4. Put shortly:
as §1

In experiment [8] the test system is P388. Kind of experiment: In vivo activity against P388 Lymphocytic Leukemia in CD2F1 mice at the dose of 6.2 mg/kg, activity expressed as TDS; 4/4. Put shortly: as §1
Experiment [9] deals with P388. Kind of experiment: In vivo activity against P388 Lymphocytic Leukemia in CD2F1 mice at the dose of 12.5 mg/kg, activity expressed as % T/C. Put shortly: as §1
The subject of experiment [10] is P388. Kind of experiment: In vivo activity against P388 Lymphocytic Leukemia in CD2F1 mice at the dose of 25 mg/kg, activity expressed as % T/C. Put shortly: as §1

Molecules are shown by their SMILES.

With `CC(C)NC(=O)OCc1c(COC(=O)NC(C)C)c(-c2ccc(Cl)[n+](C)c2)n2c1CCC2.[I-]`, the BWD in [1] is 0.1 g; in [2], -1.1 g; in experiment [3], -0.4 g. Also, the T/C amounted to 98% in experiment [4], 102% in [9] and 109% in experiment [10]. Further, the TDS came out at 4 in experiment [5], 4 in [6], 0 in experiment [7] and 4 in [8].
